Experimental data pooled from the literature.
Compare with care: the assays were run in different laboratories.
Target: Calcium/calmodulin-dependent protein kinase type II subunit beta (CAMK2B, Homo sapiens, UniProt Q13554)

With `O=C(NC[C@@H]1[C@H]2CN(C(=O)OCc3cc(C(F)(F)F)cc(C(F)(F)F)c3)C[C@@H]12)c1ccc2[nH]nnc2c1` the remaining binding was 100% (cell-free assay; competition with immobilised ligand; 1 µM).
The remaining signal of `N#CCCc1ccc2c(c1)-c1[nH]c3ccc([N+](=O)[O-])cc3c1CC(=O)N2` is reported as 99.3% (cell-free assay; 0.5 µM).
`Cc1ccc(C(=O)NCc2ccsc2)cc1C#Cc1cn(C(C)C)c2ncnc(N)c12` gave an activity vs control of 95% (enzyme activity; inhibitor; 1 µM).
For `CCCCN(CCCC)C(=O)CN1C[C@@H](c2cc(OC)c3c(c2)OCO3)[C@H](C(=O)O)[C@H]1CC(C)(C)CCC`, the remaining binding was 100% (cell-free assay; competition with immobilised ligand; 1 µM).
`CCN(CC)CCNC(=O)c1c(C)[nH]c(/C=C2\C(=O)Nc3ccc(F)cc32)c1C` gave an inhibition of 91% (enzyme activity; inhibitor; 10 µM).
For `O=C(Nc1cnn(-c2csc(C(=O)NC3COC3)c2)c1)Nc1c(F)cccc1Cl`, the remaining activity was 99.1% (enzyme activity; inhibitor; 5 µM).
`CC(C)(C)c1nc(-c2cccc(NS(=O)(=O)c3c(F)cccc3F)c2F)c(-c2ccnc(N)n2)s1` has a remaining activity of 78% (enzyme activity; inhibitor; radiometric; 1 µM).
`CCN(CC)CCNC(=O)c1c(C)[nH]c(/C=C2\C(=O)Nc3ccc(Cl)cc32)c1C` has a remaining activity of 27.3% (enzyme activity; inhibitor; 0.5 µM).
With `Cc1nc(Cc2cccc(C(F)(F)F)c2)sc1-c1ccc(C(N)=O)nc1` the remaining binding was 100% (cell-free assay; competition with immobilised ligand; 1 µM).
`Cc1cnc(NC2CCOCC2)nc1-n1cnc(C(=O)NC(CN)c2cc(F)cc(Cl)c2)c1` (stereo not drawn) gave a remaining activity of 87% (enzyme activity; inhibitor; radiometric; 1 µM).
With `Nc1ncnc2occ(-c3ccc(NC(=O)Nc4cc(C(F)(F)F)ccc4F)cc3)c12` the remaining activity was 95% (enzyme activity; inhibitor; 20 µM).
With `COc1cccc2c(NCc3ccccc3)nc(-n3c(N)nc4ccccc43)nc12` the inhibition was -1.1% (target engagement in cells; inhibitor; chemoproteomics; 20 mM).
With `C[S+]([O-])c1ccc(-c2nc(-c3ccncc3)c(-c3ccc(F)cc3)[nH]2)cc1` (stereo not drawn) the remaining signal was 97.6% (cell-free assay; 0.5 µM).
With `CCCS(=O)(=O)Nc1ccc(F)c(C(=O)c2c[nH]c3ncc(-c4ccc(Cl)cc4)cc23)c1F` the inhibition was less than 10% (enzyme activity; inhibitor; 1 µM).
The remaining signal of `COc1ccc(COc2ccc(Cc3cnc(N)nc3N)cc2OC)cc1` is reported as 100% (cell-free assay; 0.5 µM).
`Cc1ccc(Nc2nccc(N(C)c3ccc4c(C)n(C)nc4c3)n2)cc1S(N)(=O)=O` gave an inhibition of 15% (enzyme activity; inhibitor; 0.3 µM).
With `Cc1cc(NC(=O)c2cccc3cc(-c4cccc5[nH]nc(N)c45)ccc23)ccc1F` the activity vs control was 94% (enzyme activity; inhibitor; 0.1 µM).
For `O=C(NCc1ncc(C(F)(F)F)cc1Cl)c1ccc2c(c1)C1(CCS(=O)(=O)CC1)[C@@H](C1CC1)N2S(=O)(=O)c1ccc(F)cc1`, the remaining binding was 92% (cell-free assay; competition with immobilised ligand; 1 µM).
For `O=c1cc(-c2cccc3c2Sc2ccccc2S3)oc(N2CCOCC2)c1`, the remaining activity was 106% (enzyme activity; inhibitor; 0.5 µM).
`c1ccc(CNc2nc(N3CCOc4ccccc43)nc3c2CCCC3)cc1` gave an inhibition of 12.7% (target engagement in cells; inhibitor; chemoproteomics; 20 mM).
`COc1cc(Nc2c(C#N)cnc3cc(OCCCN4CCN(C)CC4)c(OC)cc23)c(Cl)cc1Cl` has a remaining signal of 86.2% (cell-free assay; 0.5 µM).
For `Cc1ncc([N+](=O)[O-])n1C(=NO)c1ccccc1C(F)(F)F`, the inhibition was 13.6% (enzyme activity; inhibitor; 10 µM).
For `O=C(O)[C@H]1[C@H](Cn2nnc3ccccc3c2=O)CC[C@@H]1C(=O)c1ccc(OCCC2CCOCC2)cc1`, the remaining binding was 100% (cell-free assay; competition with immobilised ligand; 1 µM).
With `Cc1ccc(-n2nc(C(C)(C)C)cc2NC(=O)Nc2ccc(OCCN3CCOCC3)c3ccccc23)cc1` the inhibition was 22% (enzyme activity; inhibitor; 10 µM).
`O=C(Nc1ccc(Oc2ccc(F)cc2)cc1)N1CCc2ncccc2[C@H]1c1ccc(F)cc1` gave a remaining binding of 100% (cell-free assay; competition with immobilised ligand; 1 µM).
For `COc1cc2ncnc(Nc3ccc(Oc4ccccc4)c(C)c3C)c2cc1OC`, the inhibition was 12% (enzyme activity; inhibitor; 1 µM).
With `Nc1c(C(=O)NCc2ccc(C(=O)NCCCC3CCCCC3)cc2)cnn1-c1ccccc1` the remaining binding was 100% (cell-free assay; competition with immobilised ligand; 0.1 µM).
With `CNC(=O)c1cc(Oc2ccc(NC(=O)Nc3ccc(Cl)c(C(F)(F)F)c3)cc2)ccn1` the inhibition was 50% (enzyme activity; inhibitor; 10 µM).
For `O=C1NC(c2ccccn2)Sc2ccccc21` (stereo not drawn), the remaining binding was 100% (cell-free assay; competition with immobilised ligand; 1 µM).
`Cc1ccc(NC(=O)c2ccc(C)c(C(F)(F)F)c2)cc1C#Cc1nn(C2CCC(O)CC2)c2ncnc(N)c12` (stereo not drawn) gave a remaining signal of 85% (cell-free assay; 10 µM).
